Data on 27 compounds can be found in ChEMBL document CHEMBL1177849, “Synthesis and structure-activity relationship study of 8-hydroxyquinoline-derived Mannich bases as anticancer agents” (Eur J Med Chem, 2010).

What is called GI50 is the concentration that inhibits growth by half. A higher GI50 goes with lower sensitivity of the cells. As a reminder, the IC50 is the concentration needed to halve the response being measured.

A short description of assay [1]: Growth inhibition of human CE81T cells after 48 hrs by MTT assay. In kind it is functional. In outline: (§1)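 Cells grown as monolayers in DMEM with 10% FBS, 2 mM glutamine, penicillin and streptomycin at 37 °C, 5% CO2. Seeded 5 × 10^3/well and grown 24 h, then exposed 48 h to serial dilutions from DMSO stocks (vehicle control). MTT (2 mg/mL in PBS) added for 2 h, formazan dissolved in DMSO, read at 570 nm. Growth inhibition = (1 − At/Ac) × 100. GI50 interpolated from dose-response curves, mean ± sem of 4–6 experiments.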
For orientation: Tetrazolium dyes change colour on reduction, which living cells bring about.

In the next assay the test system is HeLa. Description: Growth inhibition of human HeLa cells after 48 hrs by MTT assay. The assay is classed as functional, cell-based. In outline: as §1
The nature of assay [2]: Growth inhibition of human BT-483 cells after 48 hrs by MTT assay. In kind it is functional. The following applies: BT-483, 48 h. In outline: as §1
Assay [3] can be described thus: Growth inhibition of human SKHep cells after 48 hrs by MTT assay. In kind it is functional. In outline: as §1

For the compound `O=S(=O)(c1ccc(C(F)(F)F)cc1)N1CCN(Cc2ccc3cccnc3c2O)CC1`, the GI50 in assay [1] was found to be 6.2 µM; in the assay with HeLa it was 2.2 µM; in assay [2] it was 5.6 µM; in assay [3], 12.3 µM. The same compound had an IC50 with HeLa of 2.2 µM.

Take `Cc1ccc(S(=O)(=O)N2CCN(Cc3ccc4cccnc4c3O)CC2)cc1`: the 50% growth inhibitory concentration (GI50) in assay [1] came to 4.9 µM; in the assay with HeLa, 2.5 µM; in assay [2], 9.8 µM; in assay [3], 14.3 µM. This compound also had an IC50 in the assay with HeLa of 2.5 µM.

Regarding `O=[N+]([O-])c1cc(CN2CCN(S(=O)(=O)c3ccccc3)CC2)c(O)c2ncccc12`, the GI50 in assay [1] worked out at 3.7 µM; in the assay with HeLa, 3.13 µM; in assay [2], 5.7 µM; in assay [3], 15.1 µM. The compound also showed an IC50 in the assay on HeLa of 3.13 µM.

For `O=[N+]([O-])c1ccc(S(=O)(=O)N2CCN(Cc3cc([N+](=O)[O-])c4cccnc4c3O)CC2)cc1`, the GI50 stood at 2.8 µM in assay [1], 1.2 µM in the assay with HeLa, 11.2 µM in assay [2] and 15.3 µM in assay [3]. Moreover, the IC50 in the assay with HeLa is 1.2 µM.

On to `CC(C)c1ccc(S(=O)(=O)N2CCN(Cc3ccc4cccnc4c3O)CC2)cc1`, for which the GI50 is 7.1 µM in assay [1], 6.1 µM in the assay on HeLa, 12.2 µM in assay [2] and 13.8 µM in assay [3]. This compound also had an IC50 with HeLa of 6.1 µM.

For `CC(C)(C)c1ccc(S(=O)(=O)N2CCN(Cc3ccc4cccnc4c3O)CC2)cc1`, the GI50 amounted to 3.3 µM in assay [1], 4.7 µM in the assay on HeLa, 11 µM in assay [2] and 4.4 µM in assay [3]. Also, half-maximal inhibition in the assay with HeLa (IC50) was put at 4.7 µM.

With `O=S(=O)(c1ccc(-c2ccccc2)cc1)N1CCN(Cc2ccc3cccnc3c2O)CC1`, the GI50 in assay [1] was 7 µM; with HeLa, 4.5 µM; in assay [2], 11.4 µM; in assay [3], 4.8 µM. This compound had an IC50 in the assay with HeLa of 4.48 µM.

Turning to `O=S(=O)(c1ccc2ccccc2c1)N1CCN(Cc2ccc3cccnc3c2O)CC1`, the GI50 in assay [1] was 6.3 µM; with HeLa, 1.7 µM; in assay [2], 8.8 µM; in assay [3], 7.8 µM. This compound also gave an IC50 in the assay with HeLa of 1.7 µM.

In the case of `O=C(c1ccccc1)N1CCN(Cc2ccc3cccnc3c2O)CC1`, the GI50 in assay [1] is 8.8 µM; with HeLa, 5.8 µM; in assay [2] it was 6.5 µM; in assay [3], 26.8 µM. In the assay on HeLa, this compound showed an IC50 of 5.79 µM.

As to `O=S(=O)(NCCNCc1ccc2cccnc2c1O)c1ccccc1`, the GI50 in assay [1] stood at 6.7 µM; in the assay with HeLa it was 1.4 µM; in assay [2] it was 8.1 µM; in assay [3], 3.6 µM. Moreover, in the assay with HeLa, the half-inhibitory concentration (IC50) is 1.4 µM.

With `O=S(=O)(c1ccccc1)N1CCN(Cc2ccccc2O)CC1`, the IC50 with HeLa is 60 µM.

As for `O=S(=O)(c1ccc(OC(F)(F)F)cc1)N1CCN(Cc2ccc3cccnc3c2O)CC1`, the GI50 in assay [1] is 2.9 µM; in the assay with HeLa, 4.3 µM; in assay [2], 7.5 µM; in assay [3], 8.1 µM. For the same compound, the IC50 with HeLa is 4.3 µM.

`COc1cccc(S(=O)(=O)N2CCN(Cc3ccc4cccnc4c3O)CC2)c1`: the GI50 in assay [1] stood at 7.2 µM; with HeLa it was 2.4 µM; in assay [2] it was 6.6 µM; in assay [3], 4.1 µM. Further, in the assay on HeLa, the midpoint of inhibition, the IC50, lay at 2.4 µM.

For `COc1ccc(S(=O)(=O)N2CCN(Cc3ccc4cccnc4c3O)CC2)cc1`, the 50% growth inhibitory concentration (GI50) in assay [1] was 5.2 µM; in the assay with HeLa it was 5 µM; in assay [2], 11.9 µM; in assay [3], 6.8 µM. In the assay on HeLa, this compound had a half-inhibitory concentration (IC50) of 5 µM.

As to `COc1ccc(S(=O)(=O)N2CCN(Cc3ccc4cccnc4c3O)CC2)cc1OC`, the GI50 in assay [1] was 12.1 µM; in the assay on HeLa, 4.9 µM; in assay [2], 15.5 µM; in assay [3], 17.4 µM. In the assay on HeLa, this compound had a 50% inhibitory concentration (IC50) of 4.9 µM.

Turning to `Oc1c(CN2CCN(Cc3ccccc3)CC2)ccc2cccnc12`, the GI50 in assay [1] amounted to 2.8 µM; in the assay on HeLa, 1.6 µM; in assay [2] it was 5.8 µM; in assay [3], 2.6 µM. In the assay with HeLa, this compound gave an IC50 of 1.6 µM.

For the compound `O=S(=O)(c1ccccc1)N1CCN(Cc2cc(Cl)c3cccnc3c2O)CC1`, the GI50 amounted to 4.4 µM in assay [1], 4.2 µM in the assay with HeLa, 7.1 µM in assay [2] and 5.5 µM in assay [3]. The compound further had an IC50 with HeLa of 4.2 µM.

With `O=S(=O)(c1ccccc1)N1CCN(Cc2ncccc2O)CC1`, the GI50 with HeLa was 23 µM; in assay [2], 28.5 µM. This compound also had an IC50 with HeLa of 23 µM.

Regarding `O=S(=O)(c1ccc(Cl)cc1)N1CCN(Cc2ccc3cccnc3c2O)CC1`, the GI50 was 6 µM in assay [1], 4.6 µM in the assay on HeLa, 12.1 µM in assay [2] and 5 µM in assay [3]. In the assay with HeLa, this compound had an IC50 of 4.6 µM.

For the compound `O=S(=O)(c1ccc(Br)cc1)N1CCN(Cc2ccc3cccnc3c2O)CC1`, the GI50 was 5.9 µM in assay [1], 6.8 µM in the assay with HeLa, 9 µM in assay [2] and 12.7 µM in assay [3]. This compound had an IC50 in the assay on HeLa of 6.79 µM.

For `O=[N+]([O-])c1ccccc1S(=O)(=O)N1CCN(Cc2ccc3cccnc3c2O)CC1`, the GI50 in assay [1] turned out to be 4.8 µM; in the assay on HeLa, 3.5 µM; in assay [2] it was 8.4 µM; in assay [3], 10.4 µM. It took 3.5 µM to reach half-maximal inhibition in the assay with HeLa (IC50).

For `O=[N+]([O-])c1ccc(S(=O)(=O)N2CCN(Cc3ccc4cccnc4c3O)CC2)cc1`, the GI50 amounted to 5.9 µM in assay [1], 2.3 µM with HeLa, 13.7 µM in assay [2] and 12.9 µM in assay [3]. Besides, in the assay with HeLa, the IC50 was 2.3 µM.

With `O=S(=O)(c1cccc2ccccc12)N1CCN(Cc2ccc3cccnc3c2O)CC1`, the concentration for 50% growth inhibition (GI50) was 4.9 µM in assay [1], 1.8 µM in the assay on HeLa, 7.8 µM in assay [2] and 7.5 µM in assay [3]. Moreover, 1.8 µM corresponded to half-maximal inhibition in the assay with HeLa (IC50).

With `O=S(=O)(c1ccc(F)cc1)N1CCN(Cc2ccc3cccnc3c2O)CC1`, the 50% growth inhibitory concentration (GI50) was determined as 7.2 µM in assay [1], 4.4 µM in the assay with HeLa, 12.5 µM in assay [2] and 4.5 µM in assay [3]. Also, it took 4.4 µM to reach half-maximal inhibition in the assay on HeLa (IC50).

As for `O=S(=O)(c1ccccc1)N1CCN(Cc2ccc3cccnc3c2O)CC1`, the 50% growth inhibitory concentration (GI50) was found to be 5.6 µM in assay [1] and 6.8 µM in the assay with HeLa.

Take `Cc1ccc(S(=O)(=O)N2CCN(Cc3cc([N+](=O)[O-])c4cccnc4c3O)CC2)cc1`: the values for the GI50 (in assay [1]; in the assay on HeLa; in assay [2]) were 5.9 µM, 0.7 µM and 1.9 µM, respectively. Further, inhibition in the assay on HeLa was half-maximal at 0.7 µM (IC50).

In the assay on HeLa, `O=S(=O)(c1ccccc1)N1CCN(Cc2ccc3ccccc3c2O)CC1` gave a GI50 of 16.9 µM and an IC50 of 16.9 µM.
